# Results from different studies.
# Protocols differ between the studies behind these lines.
# Observed: cell growth or viability
SMILES,cell line,technique,tested at,time,quantity,value
CC(C)Nc1ccnc(Nc2cccc(-c3nccs3)c2)n1,MV4-11,ATP luminescence,,72 h,EC50,9.46 µM
COC(=O)c1c(C)ncn1CC(c1c[nH]c2ccccc12)c1c[nH]c2ccccc12,human Fibroblast,MTS,20 µM,24 h,inhibition,12%
CCN(CC)CCOC(=O)C1(c2ccc([N+](=O)[O-])cc2)CCCC1,HN-6,,,72 h,IC50,> 20 µM
CNC(=O)COc1cc2cc(Nc3nc(N4CCC(C(=O)NCCCCCCCNC(=O)C[C@@H]5N=C(c6ccc(Cl)cc6)c6c(sc(C)c6C)-n6c(C)nnc65)CC4)ncc3Cl)cc(OC)c2n(C)c1=O,human Fibroblast,,,72 h,EC50,~0.47 µM
CCc1ncn(CC(c2c[nH]c3ccc(C)cc23)c2c[nH]c3ccc(C)cc23)c1C(=O)OC,human Fibroblast,MTS,20 µM,24 h,inhibition,6.7%
c1ccc(-c2cccc(Nc3nccc(NC4CCCCC4)n3)c2)cc1,MV4-11,ATP luminescence,,72 h,EC50,> 4 µM
COc1ccc(-c2ccc(-c3ccc(C(=N)N)nc3)s2)cc1,LOX IMVI,SRB,,,GI50,1.88 µM
CC(C)Nc1ccnc(Nc2cccc(C(C)(C)C)c2)n1,MV4-11,ATP luminescence,,72 h,EC50,> 13 µM
CC(C)=CCC[C@](C)(O)[C@H]1CC[C@]2(C)[C@@H]1[C@H](O)C[C@@H]1[C@@]3(C)CC[C@H](O[C@@H]4O[C@H](CO)[C@@H](O)[C@H](O)[C@H]4O[C@@H]4O[C@H](CO)[C@@H](O)[C@H](O)[C@H]4O)C(C)(C)[C@@H]3CC[C@]12C,BEAS-2B,MTT,,72 h,IC80,> 100 µM
CC1(C)C(=O)NC2=C1C(=O)C(=O)c1ccccc12,HN-6,,,72 h,IC50,> 20 µM
Cc1cc2c(cc1N1C(=O)c3cccc4c(CCCO)ccc(c34)C1=O)n(C)c(=O)n2C (racemic),769-P,resazurin,,,GI50,3.21 µM
CCCNc1ccnc(Nc2cccc(-c3cccnc3)c2)n1,MV4-11,ATP luminescence,,72 h,EC50,0.138 µM
COc1cc(-c2ccc(-c3ccc(C(=N)N)nc3)s2)cc(OC)c1OC,LOX IMVI,SRB,,,GI50,1.87 µM
COC(=O)c1c(C)ncn1CC(c1c[nH]c2ccc(C)cc12)c1c[nH]c2ccc(C)cc12,human Fibroblast,MTS,20 µM,24 h,inhibition,13.8%
COC(C)(C)CCC[C@](C)(O)[C@H]1CC[C@]2(C)[C@@H]1[C@H](O)C[C@@H]1[C@@]3(C)CC[C@H](O)C(C)(C)[C@@H]3CC[C@]12C,BEAS-2B,MTT,,72 h,IC80,> 100 µM
CC(C)Nc1ccnc(Nc2cccc(-c3ccccc3)c2)n1,MV4-11,ATP luminescence,,72 h,EC50,3.98 µM
Cc1cn(CC(c2cn(C)c3ccccc23)c2cn(C)c3ccccc23)nn1,human Fibroblast,MTS,20 µM,24 h,inhibition,17.1%
CC(C)(CO)Cn1nc(-c2ccc3cc(OC4CC4)ccc3c2)c2c(N)ncnc21,CRL8155,,,,GI50,> 10 µM
